Assay results from ChEMBL document CHEMBL5038594, “Structural Fine-Tuning of Desmuramylpeptide NOD2 Agonists Defines Their In Vivo Adjuvant Activity” (J Med Chem, 2021).
Active and inactive are the calls of the source. No cut-off for these calls is given here.

What was measured:
[1] = Cytotoxicity against HEK-Blue hNOD2 cells assessed as reduction in metabolic activity at 20 uM incubated for 18 hrs by MTS assay; assay type: toxicity, cell-based; details: human, hek-blue hnod2, 18 h
Outline: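 HEK-Blue NOD2 cells, 40 000 per well, exposed to 20 μM compound or 0.1% DMSO for 18 h at 37 °C, 5% CO2. Metabolic activity measured by MTS (CellTiter 96 AQueous One) reagent. Duplicates, two independent biological replicates.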

[2] = molecular target: T1, Nucleotide-binding oligomerization domain-containing protein 1 (Homo sapiens) (UniProt Q9Y239); assay: Agonist activity at NOD1 in HEK-Blue hNOD2 cells assessed as increase in NFkappaB transactivation-mediated SEAP activity measured after 18 hrs by spectrophotometric method; assay type: cell-based; details: HEK-Blue hNOD1, in the assay text read “HEK-Blue hNOD1 cells” for “HEK-Blue hNOD2 cells”
T1 sequence (whole entry): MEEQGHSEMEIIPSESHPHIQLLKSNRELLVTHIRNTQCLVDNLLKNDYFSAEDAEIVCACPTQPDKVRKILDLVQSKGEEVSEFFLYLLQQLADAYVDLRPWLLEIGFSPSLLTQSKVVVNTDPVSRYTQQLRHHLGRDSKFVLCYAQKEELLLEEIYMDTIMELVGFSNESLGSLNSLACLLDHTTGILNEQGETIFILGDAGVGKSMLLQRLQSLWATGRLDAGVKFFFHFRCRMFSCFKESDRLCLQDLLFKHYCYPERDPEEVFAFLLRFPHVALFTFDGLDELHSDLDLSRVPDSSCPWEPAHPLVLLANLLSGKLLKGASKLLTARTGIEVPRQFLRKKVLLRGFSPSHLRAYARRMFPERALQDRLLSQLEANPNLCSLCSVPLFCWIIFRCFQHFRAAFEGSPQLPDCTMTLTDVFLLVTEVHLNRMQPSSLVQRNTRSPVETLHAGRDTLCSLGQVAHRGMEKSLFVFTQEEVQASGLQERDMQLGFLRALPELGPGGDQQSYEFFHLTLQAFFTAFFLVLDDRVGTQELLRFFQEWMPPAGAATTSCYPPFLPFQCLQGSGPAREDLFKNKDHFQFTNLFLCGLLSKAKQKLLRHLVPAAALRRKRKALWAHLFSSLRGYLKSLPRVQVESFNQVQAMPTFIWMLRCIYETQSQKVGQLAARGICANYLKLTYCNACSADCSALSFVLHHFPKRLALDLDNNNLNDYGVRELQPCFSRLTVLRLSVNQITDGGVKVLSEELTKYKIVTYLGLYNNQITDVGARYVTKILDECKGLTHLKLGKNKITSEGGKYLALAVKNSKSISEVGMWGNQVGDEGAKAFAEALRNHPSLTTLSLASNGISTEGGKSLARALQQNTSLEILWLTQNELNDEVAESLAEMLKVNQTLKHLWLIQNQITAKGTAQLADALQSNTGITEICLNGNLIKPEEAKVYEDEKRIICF
Outline: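 Counter-screen in HEK-Blue NOD1 cells (HEK293 stably expressing human NOD1 plus an NF-κB-inducible SEAP reporter), seeded at 2.5 × 10^5 cells/mL in HEK-Blue detection medium. Compounds at 2 μM versus 0.1% DMSO vehicle, 18 h at 37 °C, 5% CO2. SEAP read as absorbance at 630 nm. Duplicates, at least two independent experiments.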

PBMC [3] = assay: Immunostimulatory activity in human PBMC cells assessed as increase in LPS-induced TNF-alpha production at 2 uM incubated for 18 hrs by flow cytometry analysis; assay type: functional, cell-based
Outline: (§1)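 Human PBMCs from healthy donors, 1 × 10^6 cells/mL in RPMI 1640 with 10% FBS, treated with 2 μM compound or 0.1% DMSO, without or with LPS 10 ng/mL, for 18 h at 37 °C. Supernatant cytokines quantified by cytometric bead array (human inflammatory panel) on a flow cytometer against recombinant standards. Four independent donors. Repeated-measures one-way ANOVA with Dunnett.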

PBMC [4] = assay: Immunostimulatory activity in human PBMC cells assessed as increase in TNF-alpha production at 2 uM incubated for 18 hrs by flow cytometry analysis; assay type: functional, cell-based; outline: as §1
PBMC [5] = assay: Immunostimulatory activity in human PBMC cells assessed as increase in LPS-induced IL-1beta production at 2 uM incubated for 18 hrs by flow cytometry analysis; assay type: functional, cell-based; outline: as §1
PBMC [6] = assay: Immunostimulatory activity in human PBMC cells assessed as increase in LPS-induced IL-8 production at 2 uM incubated for 18 hrs by flow cytometry analysis; assay type: functional, cell-based; outline: as §1
PBMC [7] = assay: Immunostimulatory activity in human PBMC cells assessed as increase in IL-1beta production at 2 uM incubated for 18 hrs by flow cytometry analysis; assay type: functional, cell-based; outline: as §1
PBMC [8] = assay: Immunostimulatory activity in human PBMC cells assessed as increase in LPS-induced IL-6 production at 2 uM incubated for 18 hrs by flow cytometry analysis; assay type: functional, cell-based; outline: as §1
PBMC [9] = assay: Immunostimulatory activity in human PBMC cells assessed as increase in IL-6 production at 2 uM incubated for 18 hrs by flow cytometry analysis; assay type: functional, cell-based; outline: as §1
PBMC [10] = assay: Immunostimulatory activity in human PBMC cells assessed as increase in IL-8 production at 2 uM incubated for 18 hrs by flow cytometry analysis; assay type: functional, cell-based; outline: as §1

SMILES | Activity [2] | Activity [1] | also measured
COc1cc(/C=C/C(=O)NCC(=O)N[C@H](C(=O)N[C@H](CCC(=O)N(C)OC)C(=O)OC(C)(C)C)C(C)C)ccc1O | inactive | Non-Toxic | 
CCOC(=O)CC[C@@H](NC(=O)[C@@H](NC(=O)CNC(=O)C1CC1c1ccc(F)c(F)c1)C(C)C)C(=O)OCC (some centres undefined) | inactive | Non-Toxic | 
CCOC(=O)CC[C@@H](NC(=O)[C@@H](NC(=O)CNC(=O)/C=C/c1ccc([N+](=O)[O-])cc1)C(C)C)C(=O)OCC | inactive | Non-Toxic | 
CCNC(=O)CC[C@@H](NC(=O)[C@@H](NC(=O)CNC(=O)/C=C/c1ccc(O)c(OC)c1)C(C)C)C(=O)NCC | inactive | Non-Toxic | 
CCOC(=O)CC[C@@H](NC(=O)[C@@H](NC(=O)CNC(=O)[C@@H]1C[C@H]1c1ccc(F)c(F)c1)C(C)C)C(=O)OCC | inactive | Non-Toxic | 
COc1cc(/C=C/C(=O)NCC(=O)N[C@H](C(=O)N[C@H](CCC(=O)OC(C)(C)C)C(=O)N(C)OC)C(C)C)ccc1O | inactive | Non-Toxic | 
CCCCNC(=O)CC[C@@H](NC(=O)[C@@H](NC(=O)CNC(=O)/C=C/c1ccc(O)c(OC)c1)C(C)C)C(=O)OC(C)(C)C | inactive | Non-Toxic | 
CCOC(=O)CC[C@@H](NC(=O)[C@@H](NC(=O)CNC(=O)CCc1ccc(O)c(OC)c1)C(C)C)C(=O)OCC | inactive | Non-Toxic | 
COc1cc(/C=C/C(=O)NCC(=O)N[C@H](C(=O)N[C@H](CCC(=O)OC2CCCC2)C(=O)OC2CCCC2)C(C)C)ccc1OC(C)=O | inactive | Non-Toxic | 
CCOC(=O)CC[C@@H](NC(=O)[C@@H](NC(=O)CNC(=O)/C=C/c1ccc(C(C)C)cc1)C(C)C)C(=O)OCC | inactive | Non-Toxic | 
COc1cc(/C=C/C(=O)NCC(=O)N[C@H](C(=O)N[C@H](CCC(=O)OC(C)(C)C)C(=O)OC(C)(C)C)C(C)C)ccc1O | inactive | Non-Toxic | 
CCOC(=O)CC[C@@H](NC(=O)[C@@H](NC(=O)CNC(=O)C1CC1c1ccc(O)c(OC)c1)C(C)C)C(=O)OCC (some centres undefined) | inactive | Non-Toxic | 
CONC(=O)CC[C@@H](NC(=O)[C@@H](NC(=O)CNC(=O)/C=C/c1ccc(O)c(OC)c1)C(C)C)C(=O)OC(C)(C)C | inactive | Non-Toxic | 
COc1cc(/C=C/C(=O)NCC(=O)N[C@H](C(=O)N[C@H](CCC(=O)N2CCCC2)C(=O)OC(C)(C)C)C(C)C)ccc1O | inactive | Non-Toxic | 
CCOC(=O)CC[C@@H](NC(=O)[C@@H](NC(=O)CNC(=O)C1CC1c1ccc(OC)c(OC)c1)C(C)C)C(=O)OCC (some centres undefined) | inactive | Non-Toxic | 
CCCCNC(=O)CC[C@@H](NC(=O)[C@@H](NC(=O)CNC(=O)/C=C/c1ccc(O)c(OC)c1)C(C)C)C(=O)NCCCC | inactive | Non-Toxic | 
COc1cc(/C=C/C(=O)NCC(=O)N[C@H](C(=O)N[C@H](CCC(=O)OC(C)(C)C)C(=O)N2CCCC2)C(C)C)ccc1O | inactive | Non-Toxic | 
CCOC(=O)CC[C@@H](NC(=O)[C@@H](NC(=O)CNC(=O)[C@H]1C[C@@H]1c1ccc(F)c(F)c1)C(C)C)C(=O)OCC | inactive | Non-Toxic | 

Further lines, with some results ahead:

Activity [2] | SMILES | Activity [1] | also measured
inactive | CCOC(=O)CC[C@@H](NC(=O)[C@@H](NC(=O)CNC(=O)/C=C/c1ccc(OC)c(OC)c1)C(C)C)C(=O)OCC | Non-Toxic | 
inactive | CCCCCCCCCCCCCCCCCC(=O)Oc1ccc(/C=C/C(=O)NCC(=O)N[C@@H](COCc2ccccc2)C(=O)N[C@H](CCC(=O)OCC)C(=O)OCC)cc1OC | Non-Toxic | 
inactive | CCOC(=O)CC[C@@H](NC(=O)[C@@H](NC(=O)CNC(=O)/C=C/c1ccc(N)cc1)C(C)C)C(=O)OCC | Non-Toxic | 
inactive | CCOC(=O)CC[C@@H](NC(=O)[C@H](CO)NC(=O)CNC(=O)/C=C/c1ccc(O)c(OC)c1)C(=O)OCC | Non-Toxic | 
inactive | CCCCCCCCCCCCCCCCCC(=O)NCCCC[C@H](NC(=O)CC[C@@H](NC(=O)[C@@H](NC(=O)CNC(=O)/C=C/c1ccc(O)c(OC)c1)C(C)C)C(=O)OCC)C(=O)OC | Non-Toxic | 
inactive | CCOC(=O)CC[C@@H](NC(=O)[C@@H](NC(=O)CNC(=O)/C=C/c1ccc(O)c(OC)c1)[C@@H](C)O)C(=O)OCC | Non-Toxic | 
inactive | CCCCCCCCCCCCCCCCCC(=O)Oc1ccc(/C=C/C(=O)NCC(=O)N[C@H](C(=O)N[C@H](CCC(=O)OC2CCCC2)C(=O)OC2CCCC2)C(C)C)cc1OC | Non-Toxic | 
inactive | CCOC(=O)CC[C@@H](NC(=O)[C@@H](NC(=O)CNC(=O)CCCc1ccc(O)c(OC)c1)C(C)C)C(=O)OCC | Non-Toxic | 
inactive | CCOC(=O)CC[C@@H](NC(=O)[C@@H](NC(=O)CNC(=O)/C=C/c1ccc(OC(C)=O)c(OC)c1)C(C)C)C(=O)OCC | Non-Toxic | Activity (PBMC [3]): Active; Activity (PBMC [4]): Active; Activity (PBMC [5]): Active; Activity (PBMC [6]): Active; Activity (PBMC [7]): Active; Activity (PBMC [8]): Active; Activity (PBMC [9]): Active; Activity (PBMC [10]): Active
inactive | CCCCCCCCCCCC(=O)Oc1ccc(/C=C/C(=O)NCC(=O)N[C@H](C(=O)N[C@H](CCC(=O)OC2CCCC2)C(=O)OC2CCCC2)C(C)C)cc1OC | Non-Toxic | 
inactive | CCCCCCCCCCCCCCCCCCOC(=O)CC[C@@H](NC(=O)[C@@H](NC(=O)CNC(=O)/C=C/c1ccc(O)c(OC)c1)C(C)C)C(=O)OCCCCCCCCCCCCCCCCCC | Non-Toxic | 
inactive | CCOC(=O)CC[C@@H](NC(=O)[C@H](COCc1ccccc1)NC(=O)CNC(=O)/C=C/c1ccc(O)c(OC)c1)C(=O)OCC | Non-Toxic | 
inactive | CCCCCCCCCCCCCCCCCC(=O)Oc1ccc(/C=C/C(=O)NCC(=O)N[C@@H](CO)C(=O)N[C@H](CCC(=O)OCC)C(=O)OCC)cc1OC | Non-Toxic | 
inactive | CCOC(=O)[C@@H](CCC(=O)N[C@@H](CCCCN)C(=O)OC)NC(=O)[C@@H](NC(=O)CNC(=O)/C=C/c1ccc(O)c(OC)c1)C(C)C | Non-Toxic | 
inactive | CCOC(=O)CC[C@@H](NC(=O)[C@@H](NC(=O)CNC(=O)/C=C/c1ccc(O)c(O)c1)C(C)C)C(=O)OCC | Non-Toxic | 
